According to ChEMBL document CHEMBL1150800, “Multiple-dose escalation study of the safety, pharmacokinetics, and biologic activity of oral AMD070, a selective CXCR4 receptor inhibitor, in human subjects” (Antimicrob Agents Chemother, 2007):
≈ marks a conversion by molar mass, not a printed value.

Experiments:
[1] = system: Human immunodeficiency virus 1; test: Antiviral activity against HIV1 NL4.3 in human MT4 cells; type: functional, organism-based; conditions: Human immunodeficiency virus 1, MT4
[2] = Oral bioavailability in rat; type: ADME, organism-based; conditions: in vivo
[3] = Oral bioavailability in dog; type: ADME, organism-based, Canis lupus familiaris; conditions: in vivo
[4] = Half life in rat; type: ADME, organism-based; conditions: in vivo
[5] = Half life in dog; type: ADME, organism-based, Canis lupus familiaris; conditions: in vivo
[6] = Terminal half life in rat; type: ADME, organism-based; conditions: in vivo
[7] = Terminal half life in dog; type: ADME, organism-based, Canis lupus familiaris; conditions: in vivo
[8] = Tmax in fasting healthy human at 50 mg, po administered as single dose; type: ADME, organism-based; conditions: in vivo
Outline: (§1)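 Healthy male volunteers, three per cohort, took one oral dose after an 8-h overnight fast and stayed fasting until 1 h post-dose. Tmax came from per-subject noncompartmental analysis, summarized by cohort.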

[9] = Cmax in fasting healthy human at 50 mg, po administered as single dose; type: ADME, organism-based; parameters: dose 50 mg, route oral; conditions: in vivo
Outline: (§2)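 Healthy male volunteers, three per cohort, one oral dose after 8-h overnight fast, fasting kept until 1 h post-dose. Plasma sampled predose and at 0.5, 1, 1.5, 2, 3, 4, 6, 8, 12, 16, 20, 24 h. Levels by validated HPLC-MS/MS (liquid-liquid extraction, positive-ion electrospray). Noncompartmental analysis, log-linear trapezoidal AUC, summarized per cohort.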

[10] = Drug level in fasting healthy human at 50 mg, po administered as single dose after 12 hrs; type: ADME, organism-based; conditions: in vivo, read-out: Drug uptake; outline: as §2
Homo sapiens [11] = test: Apparent volume of distribution in fasting healthy human at 50 mg, po administered as single dose after 12 hrs; type: ADME, organism-based; conditions: in vivo; outline: as §2
Homo sapiens [12] = test: Half life in fasting healthy human at 50 mg, po administered as single dose after 12 hrs; type: ADME, organism-based; conditions: in vivo; outline: as §2
[13] = Tmax in fasting healthy human at 100 mg, po administered as single dose; type: ADME, organism-based; conditions: in vivo; outline: as §2
[14] = Cmax in fasting healthy human at 100 mg, po administered as single dose; type: ADME, organism-based; parameters: dose 100 mg, route oral; conditions: in vivo; outline: as §2
[15] = Drug level in fasting healthy human at 100 mg, po administered as single dose after 12 hrs; type: ADME, organism-based; conditions: in vivo, read-out: Drug uptake; outline: as §2
Homo sapiens [16] = test: AUC ( 0 to infinity) in fasting healthy human at 100 mg, po administered as single dose after 12 hrs; type: ADME, organism-based, Plasma; parameters: dose 100 mg, route oral, time infinity; conditions: in vivo; outline: as §2
Homo sapiens [17] = test: Apparent volume of distribution in fasting healthy human at 100 mg, po administered as single dose after 12 hrs; type: ADME, organism-based; conditions: in vivo; outline: as §2
Homo sapiens [18] = test: Half life in fasting healthy human at 100 mg, po administered as single dose after 12 hrs; type: ADME, organism-based; conditions: in vivo; outline: as §2
[19] = Tmax in fasting healthy human at 200 mg, po administered as single dose; type: ADME, organism-based; conditions: in vivo
Outline: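 Healthy male volunteers (cohort C, n=3) took one oral dose after an 8-h overnight fast and kept fasting to 1 h post-dose. Drug was measured by validated HPLC-MS/MS (positive electrospray), and Tmax was taken by noncompartmental analysis of individual curves.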

[20] = Cmax in fasting healthy human at 200 mg, po administered as single dose; type: ADME, organism-based; parameters: dose 200 mg, route oral; conditions: in vivo; outline: as §2
[21] = Drug level in fasting healthy human at 200 mg, po administered as single dose after 12 hrs; type: ADME, organism-based; conditions: in vivo, read-out: Drug uptake; outline: as §2
Homo sapiens [22] = test: AUC ( 0 to infinity) in fasting healthy human at 200 mg, po administered as single dose after 12 hrs; type: ADME, organism-based, Plasma; parameters: dose 200 mg, route oral, time infinity; conditions: in vivo; outline: as §2
Homo sapiens [23] = test: Apparent volume of distribution in fasting healthy human at 200 mg, po administered as single dose after 12 hrs; type: ADME, organism-based; conditions: in vivo; outline: as §2
[24] = Tmax in fasting healthy human at 400 mg, po administered as single dose; type: ADME, organism-based; conditions: in vivo; outline: as §1
[25] = Cmax in fasting healthy human at 400 mg, po administered as single dose; type: ADME, organism-based; parameters: dose 400 mg, route oral; conditions: in vivo; outline: as §2
[26] = Drug level in fasting healthy human at 400 mg, po administered as single dose after 12 hrs; type: ADME, organism-based; conditions: in vivo, read-out: Drug uptake; outline: as §2

With `NCCCCN(Cc1nc2ccccc2[nH]1)[C@H]1CCCc2cccnc21` [MAVORIXAFOR] the EC90 [1] was 0.044 µg/mL (≈ 0.126 µM), the IC50 [1] was 0.0023 µg/mL (≈ 0.00658 µM) and the bioavailability [2] was 20%. For the same compound, the bioavailability [3] was 80%, the half-life [4] was 1.4 h and the half-life [5] was 0.7 h. The half-life [6] was 10 h, the half-life [7] was 10 h and the Tmax [8] was 1.5 h. It also gave a Cmax [9] of 159 ng/mL, a concentration at 12 h [10] of 1.5 ng/mL and a Vd (Homo sapiens [11]) of 3620 L. For the same compound, the t1/2 (Homo sapiens [12]) was 10.8 h, the Tmax [13] was 1.5 h and the Cmax [14] was 276 ng/mL. The concentration at 12 h [15] was 2.1 ng/mL, the AUC (Homo sapiens [16]) was 358 ng·h/mL and the Vd (Homo sapiens [17]) was 3940 L. The t1/2 (Homo sapiens [18]) was 7.6 h, the Tmax [19] was 1 h and the Cmax [20] was 995 ng/mL. For the same compound, the concentration at 12 h [21] was 11.6 ng/mL, the AUC (Homo sapiens [22]) was 1695 ng·h/mL and the Vd (Homo sapiens [23]) was 2152 L. For the same compound, the Tmax [24] was 1.5 h, the Cmax [25] was 1400 ng/mL and the concentration at 12 h [26] was 44.6 ng/mL.
